Where a SMILES comes first, the peptide text is derived from it. Bridges are numbered along the chain shown (N, C = ends).
What was measured:
Glucagon receptor = Glucagon receptor (Rattus norvegicus, UniProt P30082); test: Glucagon receptor binding measured as 50% inhibitory concentration
In short: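 Membranes (50 µg protein) were taken from the livers of male Sprague Dawley rats (200-250 g), purified on a sucrose gradient. […] Nonspecific binding was defined with excess unlabeled peptide and subtracted. Run in triplicate, repeated twice.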

[1] = target: T1, Adenylate cyclase (Rattus norvegicus) (UniProt D4A3N4+P26770+Q04400+P26769+Q03343+P40146+Q8CFM9+P21932); test: Adenylate cyclase activity measured as percentage stimulation; type: protein assay; set-up: concentration or dose not given beside the values
Adenylate cyclase [2] = test: Adenylate cyclase activity measured as 50% inhibitory concentration; type: protein assay
Adenylate cyclase [3] = test: Adenylate cyclase activity measured as PA2; type: protein assay
[4] = target: T1, Adenylate cyclase (Rattus norvegicus); test: Adenylate cyclase activity measured as percentage stimulation at (1 uM); type: protein assay
In short: (§1)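 Rat liver plasma membranes (35 µg protein) incubated in 0.1 mL of 25 mM Tris (pH 7.5) with 0.4% BSA, 1 mM [α-32P]ATP, 5 mM MgCl2, GTP, 1 mM EDTA, 1 mM cAMP with [3H]cAMP tracer, and a phosphocreatine/creatine phosphokinase ATP-regenerating system. Labeled cAMP was isolated on Dowex cation-exchange and alumina columns.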

[5] = target: T1, Adenylate cyclase (Rattus norvegicus); test: Adenylate cyclase activity measured as percentage stimulation at 20 uM; type: protein assay; in short: as §1

Glucagon receptor, sequence (P30082 whole entry): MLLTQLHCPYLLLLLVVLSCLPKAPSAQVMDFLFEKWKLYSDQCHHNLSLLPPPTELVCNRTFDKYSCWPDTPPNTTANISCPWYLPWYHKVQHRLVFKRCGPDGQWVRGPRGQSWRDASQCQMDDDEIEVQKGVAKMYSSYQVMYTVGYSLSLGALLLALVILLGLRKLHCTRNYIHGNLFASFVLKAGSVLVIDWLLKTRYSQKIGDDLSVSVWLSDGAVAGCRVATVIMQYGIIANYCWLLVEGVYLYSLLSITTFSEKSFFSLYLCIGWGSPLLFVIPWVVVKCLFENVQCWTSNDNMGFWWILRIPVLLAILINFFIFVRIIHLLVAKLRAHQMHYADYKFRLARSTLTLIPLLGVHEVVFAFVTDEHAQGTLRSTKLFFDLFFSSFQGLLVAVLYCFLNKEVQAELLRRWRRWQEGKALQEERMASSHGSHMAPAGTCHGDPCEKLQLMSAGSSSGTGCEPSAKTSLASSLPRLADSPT

## CSCC[C@H](NC(=O)[C@H](CC(C)C)NC(=O)[C@H](Cc1c[nH]c2ccccc12)NC(=O)[C@H](CCC(N)=O)NC(=O)[C@@H](NC(=O)[C@H](Cc1ccccc1)NC(=O)[C@H](CC(=O)O)NC(=O)[C@H](CCC(N)=O)NC(=O)[C@H](C)NC(=O)[C@H](CCCN=C(N)N)NC(=O)[C@H](CCCN=C(N)N)NC(=O)[C@H](CO)NC(=O)[C@H](CC(=O)O)NC(=O)[C@H](CC(C)C)NC(=O)[C@H](Cc1ccc(O)cc1)NC(=O)[C@H](CCCCN)NC(=O)[C@H](CO)NC(=O)[C@H](Cc1ccc(O)cc1)NC(=O)[C@@H]1CCC(=O)NCCCC[C@H](NC(=O)CNC(=O)[C@H](CCC(N)=O)NC(=O)[C@H](CO)NC(=O)[C@@H](N)Cc2c[nH]cn2)C(=O)N[C@@H](Cc2ccccc2)C(=O)N[C@@H]([C@@H](C)O)C(=O)N[C@@H](CO)C(=O)N1)C(C)C)C(=O)N[C@@H](CC(N)=O)C(=O)N[C@H](C(=O)O)[C@@H](C)O (H-HSQGKFTSEYSKYLDSRRAQDFVQWLMNT-OH; lactam 5-9)
Glucagon receptor
  IC50: 0.2 nM
[1]
  Activity: 12%
Adenylate cyclase [2]
  EC50: 390 nM
Adenylate cyclase [3]
  pA2: 8.26

## CSCC[C@H](NC(=O)[C@H](CC(C)C)NC(=O)[C@H](Cc1c[nH]c2ccccc12)NC(=O)[C@H](CCC(N)=O)NC(=O)[C@@H](NC(=O)[C@H](Cc1ccccc1)NC(=O)[C@H](CC(=O)O)NC(=O)[C@H](CCC(N)=O)NC(=O)[C@H](CS)NC(=O)[C@H](CCCN=C(N)N)NC(=O)[C@H](CCCN=C(N)N)NC(=O)[C@H](CO)NC(=O)[C@H](CC(=O)O)NC(=O)[C@H](CS)NC(=O)[C@H](Cc1ccc(O)cc1)NC(=O)[C@H](CCCCN)NC(=O)[C@H](CO)NC(=O)[C@H](Cc1ccc(O)cc1)NC(=O)[C@H](CC(=O)O)NC(=O)[C@H](CO)NC(=O)[C@@H](NC(=O)[C@H](Cc1ccccc1)NC(=O)[C@@H](NC(=O)CNC(=O)[C@H](CCC(N)=O)NC(=O)[C@H](CO)NC(=O)[C@@H](N)Cc1c[nH]cn1)[C@@H](C)O)[C@@H](C)O)C(C)C)C(=O)N[C@@H](CC(N)=O)C(=O)N[C@H](C(=O)O)[C@@H](C)O (H-HSQGTFTSDYSKYCDSRRCQDFVQWLMNT-OH)
Glucagon receptor
  IC50: 13.7 nM
[4]
  Activity: 100%
Adenylate cyclase [2]
  EC50: 236 nM

## CSCC[C@H](NC(=O)[C@H](CC(C)C)NC(=O)[C@H](Cc1c[nH]c2ccccc12)NC(=O)[C@H](CCC(N)=O)NC(=O)[C@@H](NC(=O)[C@H](Cc1ccccc1)NC(=O)[C@H](CC(=O)O)NC(=O)[C@H](CCC(N)=O)NC(=O)[C@@H]1CSSC[C@H](NC(=O)[C@H](Cc2ccc(O)cc2)NC(=O)[C@H](CCCCN)NC(=O)[C@H](CO)NC(=O)[C@H](Cc2ccc(O)cc2)NC(=O)[C@H](CC(=O)O)NC(=O)[C@H](CO)NC(=O)[C@@H](NC(=O)[C@H](Cc2ccccc2)NC(=O)[C@@H](NC(=O)CNC(=O)[C@H](CCC(N)=O)NC(=O)[C@H](CO)NC(=O)[C@@H](N)Cc2c[nH]cn2)[C@@H](C)O)[C@@H](C)O)C(=O)N[C@@H](CC(=O)O)C(=O)N[C@@H](CO)C(=O)N[C@@H](CCCN=C(N)N)C(=O)N[C@@H](CCCN=C(N)N)C(=O)N1)C(C)C)C(=O)N[C@@H](CC(N)=O)C(=O)N[C@H](C(=O)O)[C@@H](C)O (H-HSQGTFTSDYSKYCDSRRCQDFVQWLMNT-OH; disulfide 14-19)
[5]
  Activity: 30%
Glucagon receptor
  IC50: 562 nM
Adenylate cyclase [2]
  EC50: 7500 nM

From ChEMBL document CHEMBL1134594 (J Med Chem, 2001)
